# Reference: PubChem BioAssay
# Unmarked numbers belong to inactive results. Records with an inconclusive call do not appear. The source made the active and inactive calls.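 Rule for the calls, unless noted: active = inhibition over a set limit, the all-compound mean plus 3 SD, in both replicate runs; inconclusive = over that limit in just one replicate run; inactive = at or under that limit in both runs.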
# Legend:
# [1] = S. cerevisiae growth inhibition in permissive medium (OD615), pilot counter-assay for S. cerevisiae lifespan shortening project, permissive growth control (AID 705;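 active = growth inhibition above 25% in both replicates, a cutoff set 3 SD above the mean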); conditions: OD615, 24 h, at 10 µM, active compounds read high
# Outline: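 Timing: 24 h exposure, 30 °C / Material: Saccharomyces cerevisiae strain carrying genetically modified DeaD replicative-lifespan system / Signal: OD at 615 nm / Compound: 10 µM single dose, 0.25% DMSO / Medium: SC raffinose/galactose permissive medium / Evaluation: reduction in yeast growth (OD615)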
# [2] = S. cerevisiae growth inhibition in restrictive medium, OD615, pilot screen, restrictive growth control, yeast lifespan reduction project (AID 706;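 active = growth inhibition above a set limit, 3 SD over mean compound inhibition, in both replicates, cut at about 43% in these data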;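 note: modified DeaD lifespan yeast strain shifted to restrictive glucose medium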); conditions: OD615, 48 h, at 10 µM, active compounds read high
# Outline: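 System: Engineered S. cerevisiae DeaD strain | Detection: OD615 | Buffer or medium: CSMM-D glucose medium | Doses: 10 µM compound, 0.25% DMSO | Timing: 4 h pre-growth plus 48 h compound exposure, 30 °C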
# [3] = doxorubicin toxicity protection in MRP-1 cells – H69AR cells, CellTiter-Glo, duplicate, MRP-1 activator project, pilot screen (AID 807;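 active = viability increase at or above a cutoff of the median across tested compounds plus 3 SD, cut at about 8.5% in these data, passing the limit was not always enough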;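 note: compound pretreatment 18-22 h then 72 h combined with doxorubicin; 0% = doxorubicin alone and 100% = vehicle without doxorubicin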); conditions: H69AR viability with doxorubicin, CellTiter-Glo luminescence; at 10 µM; active compounds read high
# [4] = viability of HCT116 without oncogenic beta-catenin – human colon tumor cells, pilot screen (AID 823;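 active = cell viability at or below a set limit in both duplicate runs, the limit being the all-compound median minus 4 SD, cut at about 23% in these data, passing the limit was not always enough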;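 note: 0% = wells killed by 20 µM Hyamine and 100% = untreated DMSO cell wells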); conditions: HCT116 beta-catenin knockout viability, CellTiter-Glo, 60 h; at 10 µM; active compounds read low
# [5] = viability of PTEN-null HCT116 cells – cell-based, HCT116 clonal line, CellTiter-Glo, pilot screen (AID 824;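 active = viability at or below 27.92% in each of two runs, the all-compound median minus 4 SD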;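 note: 0% = 20 µM Hyamine control and 100% = vehicle cell control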); conditions: HCT116 PTEN-deleted viability, 60 h, at 10 µM, active compounds read low
# [6] = RAM pathway blockade in budding yeast – dse1pr::URA3 reporter, 5-FOA selection, pilot screen (AID 869);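 note: 0% = DMSO wells with no growth and 100% = 10 µM 1-NA-PP1 with full growth; RAM network block rescues cells from 5-FOA so hits raise OD615 growth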; conditions: S. cerevisiae dse1pr::URA3 5-FOA growth, OD615, 2 d; at 10 µM; active compounds read high; strain carries analog-sensitive mutant Cbk1 kinase
# [7] = RAM signaling pathway blockade in yeast – S. cerevisiae, Pdr1DBD-CYC8 efflux-inhibited sensitized strain, primary screen (AID 1298;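 active = RAM network inhibition above 8.4% in each of two replicates, 3 SD over the compound average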;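 note: 0% = DMSO untreated cells without growth and 100% = 10 µM 1-NA-PP1 full growth; higher means more yeast growth rescued from 5-FOA killing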); conditions: S. cerevisiae cbk1-as DSE1-URA3 strain, 5-FOA growth OD615, 2 d; at 50 µM; active compounds read high
Structure (SMILES),growth inhibition [1] [%],growth inhibition [2] [%],viability increase [3] [%],viability [4],viability [5],inhibition [6] [%],RAM network inhibition [7] [%]
CCN(CC)S(=O)(=O)c1ccc(Cl)c(C(=O)NC2CCCC2)c1,-6.5,-7.35,0.17,92.9%,97.1%,0.145,3.38
Cc1cc(CN2C(=O)c3ccccc3C2=O)cc(N2CCOCC2)c1,-9.23,-10.3,-2.19,95%,87.7%,0.76,1.4
CC1CCc2c(sc3ncnc(NCCN4CCOCC4)c23)C1 (stereo unspecified),-7.6,-5.73,-6.47,96.4%,95%,1.02,5.28
CCOc1ccc(CC(=O)N2CCN(c3ccc(N4CCOCC4)nn3)CC2)cc1OCC,-1.33,8.3,0.46,103%,106%,-0.385,6.26
O=C(Cn1nc(Cc2cccnc2)c2ccccc2c1=O)N1CCN(c2ccccn2)CC1,4.64,2.73,0.48,94.8%,100%,0.985,-0.56
Nc1[nH]nc2nc(N3CCOCC3)nc(-c3ccccc3)c12,-7.04,4.65,-4.39,88.2%,88.3%,2.38,1.55
Cc1cc(Nc2ccc(F)cc2C)n2ncnc2n1,-3.29,-0.445,0.05,108%,101%,1.8,5.54
O=C1CC2CS(=O)(=O)CC2N1C1CCCCC1 (stereo unspecified),-8.38,-13.2,-0.5,107%,96%,0.495,2.85
CS(=O)(=O)n1nc(C(=O)N2CCOCC2)nc1N,-10,-18.6,0.47,103%,98.4%,2.68,5.4
CCCc1cc(C(=O)Nc2cccc(C(C)=O)c2)no1,-4.86,1.98,0.44,104%,92.3%,1.75,2.91
CN(C)c1cccc(NC(=O)Cc2ccc(F)cc2)c1,-11.6,-21.4,-4.02,85.4%,84.2%,1.14,5.85
CCN(c1cccc(C)c1)c1ncnc2nc[nH]c12,-4.6,15.6,-3.73,103%,95.9%,0.95,0.64
COc1ccc(CCNC(=O)CCn2c(=O)oc3ccccc32)cc1,-5.1,-14,-1.45,109%,99.7%,-0.205,2.7
Cn1c(=O)oc2cc(S(=O)(=O)N3CCCC(C(=O)Nc4ccc5c(c4)OCCO5)C3)ccc21 (stereo unspecified),-0.19,-4.89,-1.81,89.5%,90%,1.42,1.66
CCN1CCN(CC(=O)Nc2cccc(C)c2C)C(=O)C1=O,-3.54,-7.93,-0.73,99%,90.9%,2.46,2.6
O=C(CC12CC3CC(CC(C3)C1)C2)N1CCOCC1,6.71,1.68,-0.17,102%,102%,1.39,7.72
O=C(Nc1ccccc1Oc1ccccc1)C1CC1,-13.6,3.26,-2.26,89.5%,93.1%,0.595,3.21

Structure (SMILES),growth inhibition [1] [%],growth inhibition [2] [%],viability increase [3] [%],viability [4],viability [5],inhibition [6] [%],RAM network inhibition [7] [%]
CCn1c(=NC(=O)CN2C(=O)CCC2=O)sc2c(C)cc(C)cc21,-13.1,-2.35,-4.23,92.2%,91.2%,0.505,6.51
COc1ccc(CNC(=O)CN(c2cc(C)cc(C)c2)S(=O)(=O)c2c(C)noc2C)cc1,-24.7,-27.1,-4.08,97.1%,89.2%,1.92,3.21
N#CC(c1nc2ccccc2nc1N1CCCC1)S(=O)(=O)c1ccccc1 (stereo unspecified),-17.2,-3.85,-4.56,81.9%,84.5%,0.815,5.73
COCc1nnc(SCC(=O)Nc2cccc(Cl)c2C)n1-c1ccccc1,-5.62,-13,-0.41,107%,93.3%,0.57,3.49
COc1cc(OC)cc(C(=O)NCCn2ccc3ccccc32)c1,-5.04,0.31,-3.92,92.8%,92.3%,1.16,7.95
COc1cccc(OCCn2c(C)c(/C=N/n3cnnc3)c3ccccc32)c1,4.55,1.59,-2.88,99.3%,87%,2.11,7.39
CCOC(=O)C1CCCN(c2cc(=O)n(-c3ccccc3Cl)c(=O)[nH]2)C1 (stereo unspecified),-3.86,-18.9,-1.99,89.7%,94.5%,1.53,0.31
Cn1cccc1Cc1nnc(SCC(=O)NCc2ccccc2Cl)n1-c1ccc(F)cc1,-7.31,9.87,-5,87%,86.5%,1.92,8.74
COc1cccc(C(=O)Nc2cc(=O)n(C)c(=O)n2C)c1,-11,-8.35,-2.05,103%,97.4%,2.98,2.08
COC(=O)C(C)Sc1nnc(Cc2cc(=O)[nH]c(=O)[nH]2)n1-c1ccc(OC)cc1 (stereo unspecified),8.07,4.31,0.81,106%,101%,1.41,2.47
O=C(Nc1ccc2nc3n(c(=O)c2c1)CCCCC3)c1ccccn1,-2.29,2.34,1.28,102%,107%,0.8,-2.05
COc1ccc(NC(C)=O)cc1NC(=O)CSc1nnc(-c2cccnc2)n1C,-5.75,-0.47,-0.83,104%,100%,0.485,1.19
Cc1nc2ccc(S(=O)(=O)NC(C(=O)NC3CCCC3)C(C)C)cc2s1 (stereo unspecified),-5.81,-1.42,-0.4,102%,101%,1.04,1.87
N=c1n(CCO)c2ccccc2n1CCOc1ccc(Cl)cc1Cl,-0.15,4.96,-8.35,1.5% (active),1.54% (active),1,0.72
CC(C)Sc1oc(-c2ccco2)nc1S(=O)(=O)c1ccc(F)cc1,-5.61,-0.07,-2.29,94%,89.8%,1.54,6.36
Brc1ccccc1OCCCN1CCOCC1,-11.7,-9.51,1.1,97.8%,98.2%,1.48,4.22
